Test results from ChEMBL document CHEMBL3286366, “Identification of malic enzyme mutants depending on 1,2,3-triazole moiety-containing nicotinamide adenine dinucleotide analogs” (Bioorg Med Chem Lett, 2014).

Assays:
Escherichia coli K-12 [1] = test: Activity of purified recombinant Escherichia coli K-12 malic enzyme L310K/L404S mutant at 0.2 mM by Lineweaver-Burk plot method in presence of L-malate MnCl2
Escherichia coli K-12 [2] = test: Ratio of Kcat to Km for purified recombinant Escherichia coli K-12 malic enzyme L310K/L404S mutant at 0.2 mM by Lineweaver-Burk plot method in presence of L-malate MnCl2
Escherichia coli K-12 [3] = test: Activity of purified recombinant Escherichia coli K-12 malic enzyme L310R/L404C mutant at 0.2 mM by UV-vis spectrophotometry in presence of L-malate MnCl2
How it was run: (§1)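 Screening of malic enzyme mutants with 1,2,3-triazole-containing NAD analogs as cofactor. Each analog was present at 0.2 mM, and the read-out was specific activity.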

Escherichia coli K-12 [4] = test: Activity of purified recombinant Escherichia coli K-12 malic enzyme L310K/Q401R mutant at 0.2 mM by UV-vis spectrophotometry in presence of L-malate MnCl2; how it was run: as §1
Escherichia coli K-12 [5] = test: Activity of purified recombinant Escherichia coli K-12 malic enzyme L310K/L404S mutant at 0.2 mM by UV-vis spectrophotometry in presence of L-malate MnCl2; how it was run: as §1
Escherichia coli K-12 [6] = test: Activity of purified recombinant Escherichia coli K-12 malic enzyme L310R/L404N mutant at 0.2 mM by UV-vis spectrophotometry in presence of L-malate MnCl2; how it was run: as §1
Escherichia coli K-12 [7] = test: Activity of purified recombinant Escherichia coli K-12 malic enzyme L310R/Q401V mutant at 0.2 mM by UV-vis spectrophotometry in presence of L-malate MnCl2; how it was run: as §1
Escherichia coli K-12 [8] = test: Activity of purified recombinant Escherichia coli K-12 malic enzyme L310R/Q401N mutant at 0.2 mM by UV-vis spectrophotometry in presence of L-malate MnCl2; how it was run: as §1
Escherichia coli K-12 [9] = test: Activity of purified recombinant Escherichia coli K-12 malic enzyme L310R/Q401S mutant at 0.2 mM by UV-vis spectrophotometry in presence of L-malate MnCl2; how it was run: as §1
Escherichia coli K-12 [10] = test: Activity of purified recombinant Escherichia coli K-12 malic enzyme L310R/Q401I mutant at 0.2 mM by UV-vis spectrophotometry in presence of L-malate MnCl2; how it was run: as §1
[11] = compound: Cc1ccccc1-c1cn([C@H]2O[C@@H](COP(=O)(O)OP(=O)([O-])OC[C@H]3O[C@@H]([n+]4cccc(C(N)=O)c4)[C@H](O)[C@@H]3O)[C@H](O)[C@@H]2O)nn1; test: (§2) Activity of purified recombinant Escherichia coli K-12 malic enzyme at 0.2 mM by Lineweaver-Burk plot method in presence of L-malate MnCl2
[12] = compound: NC(=O)c1ccc[n+]([C@@H]2O[C@H](COP(=O)([O-])OP(=O)(O)OC[C@@H]3O[C@H](n4cc(-c5ccccc5)nn4)[C@@H](O)[C@H]3O)[C@@H](O)[C@H]2O)c1; test: as §2
[13] = compound: NC(=O)c1ccc[n+]([C@@H]2O[C@H](COP(=O)([O-])OP(=O)(O)OC[C@@H]3O[C@H](n4cc(-c5cccc6ccccc56)nn4)[C@@H](O)[C@H]3O)[C@@H](O)[C@H]2O)c1; test: as §2
[14] = compound: NC(=O)c1ccc[n+]([C@@H]2O[C@H](COP(=O)([O-])OP(=O)(O)OC[C@@H]3O[C@H](n4cnc5c(N)ncnc54)[C@@H](O)[C@H]3O)[C@@H](O)[C@H]2O)c1; test: as §2
[15] = compound: Cc1ccccc1-c1cn([C@H]2O[C@@H](COP(=O)(O)OP(=O)([O-])OC[C@H]3O[C@@H]([n+]4cccc(C(N)=O)c4)[C@H](O)[C@@H]3O)[C@H](O)[C@@H]2O)nn1; test: (§3) Ratio of Kcat to Km for purified recombinant Escherichia coli K-12 malic enzyme at 0.2 mM by Lineweaver-Burk plot method in presence of L-malate MnCl2
[16] = compound: NC(=O)c1ccc[n+]([C@@H]2O[C@H](COP(=O)([O-])OP(=O)(O)OC[C@@H]3O[C@H](n4cc(-c5ccccc5)nn4)[C@@H](O)[C@H]3O)[C@@H](O)[C@H]2O)c1; test: as §3
[17] = compound: NC(=O)c1ccc[n+]([C@@H]2O[C@H](COP(=O)([O-])OP(=O)(O)OC[C@@H]3O[C@H](n4cc(-c5cccc6ccccc56)nn4)[C@@H](O)[C@H]3O)[C@@H](O)[C@H]2O)c1; test: as §3
[18] = compound: NC(=O)c1ccc[n+]([C@@H]2O[C@H](COP(=O)([O-])OP(=O)(O)OC[C@@H]3O[C@H](n4cnc5c(N)ncnc54)[C@@H](O)[C@H]3O)[C@@H](O)[C@H]2O)c1; test: as §3

NC(=O)c1ccc[n+]([C@@H]2O[C@H](COP(=O)([O-])OP(=O)(O)OC[C@@H]3O[C@H](n4cnc5c(N)ncnc54)[C@@H](O)[C@H]3O)[C@@H](O)[C@H]2O)c1
Km (Escherichia coli K-12 [1]): 4100 µM
kcat (Escherichia coli K-12 [1]): 33.7 s⁻¹
kcat/Km (Escherichia coli K-12 [2]): 8200 M⁻¹ s⁻¹

NC(=O)c1ccc[n+]([C@@H]2O[C@H](COP(=O)([O-])OP(=O)(O)OC[C@@H]3O[C@H](n4cc(-c5ccccc5)nn4)[C@@H](O)[C@H]3O)[C@@H](O)[C@H]2O)c1
Km (Escherichia coli K-12 [1]): 2500 µM
kcat (Escherichia coli K-12 [1]): 16.4 s⁻¹
kcat/Km (Escherichia coli K-12 [2]): 6700 M⁻¹ s⁻¹

NC(=O)c1ccc[n+]([C@@H]2O[C@H](COP(=O)([O-])OP(=O)(O)OC[C@@H]3O[C@H](n4cc(-c5cccc6ccccc56)nn4)[C@@H](O)[C@H]3O)[C@@H](O)[C@H]2O)c1
Activity (Escherichia coli K-12 [3]): 0.36 U/mg
Activity (Escherichia coli K-12 [4]): 2.3 U/mg
Km (Escherichia coli K-12 [1]): 1000 µM
kcat (Escherichia coli K-12 [1]): 68.6 s⁻¹
Activity (Escherichia coli K-12 [5]): 10.5 U/mg
Activity (Escherichia coli K-12 [6]): 0.47 U/mg
Activity (Escherichia coli K-12 [7]): 0.53 U/mg
kcat/Km (Escherichia coli K-12 [2]): 68600 M⁻¹ s⁻¹
Activity (Escherichia coli K-12 [8]): 0.32 U/mg

Cc1ccccc1-c1cn([C@H]2O[C@@H](COP(=O)(O)OP(=O)([O-])OC[C@H]3O[C@@H]([n+]4cccc(C(N)=O)c4)[C@H](O)[C@@H]3O)[C@H](O)[C@@H]2O)nn1
Km (Escherichia coli K-12 [1]): 1100 µM
kcat (Escherichia coli K-12 [1]): 86.7 s⁻¹
kcat/Km (Escherichia coli K-12 [2]): 78800 M⁻¹ s⁻¹

NC(=O)c1ccc[n+]([C@@H]2O[C@H](COP(=O)([O-])OP(=O)(O)OC[C@@H]3O[C@H](n4cc(C(=O)O)nn4)[C@@H](O)[C@H]3O)[C@@H](O)[C@H]2O)c1
Activity (Escherichia coli K-12 [4]): 2.1 U/mg
Activity (Escherichia coli K-12 [5]): 0.17 U/mg

COc1ccc(-c2cn([C@H]3O[C@@H](COP(=O)(O)OP(=O)([O-])OC[C@H]4O[C@@H]([n+]5cccc(C(N)=O)c5)[C@H](O)[C@@H]4O)[C@H](O)[C@@H]3O)nn2)cc1
Activity (Escherichia coli K-12 [3]): 0.51 U/mg
Activity (Escherichia coli K-12 [4]): 4.3 U/mg
Activity (Escherichia coli K-12 [9]): 0.43 U/mg
Activity (Escherichia coli K-12 [10]): 0.98 U/mg
Activity (Escherichia coli K-12 [5]): 1.6 U/mg
Activity (Escherichia coli K-12 [6]): 0.51 U/mg
Activity (Escherichia coli K-12 [8]): 0.43 U/mg

B1: NAD-dependent malic enzyme (Escherichia coli (strain K12)), P26616 (protein)
chain: MEPKTKKQRSLYIPYAGPVLLEFPLLNKGSAFSMEERRNFNLLGLLPEVVETIEEQAERAWIQYQGFKTEIDKHIYLRNIQDTNETLFYRLVNNHLDEMMPVIYTPTVGAACERFSEIYRRSRGVFISYQNRHNMDDILQNVPNHNIKVIVVTDGERILGLGDQGIGGMGIPIGKLSLYTACGGISPAYTLPVVLDVGTNNQQLLNDPLYMGWRNPRITDDEYYEFVDEFIQAVKQRWPDVLLQFEDFAQKNAMPLLNRYRNEICSFNDDIQGTAAVTVGTLIAASRAAGGQLSEKKIVFLGAGSAGCGIAEMIISQTQREGLSEEAARQKVFMVDRFGLLTDKMPNLLPFQTKLVQKRENLSDWDTDSDVLSLLDVVRNVKPDILIGVSGQTGLFTEEIIREMHKHCPRPIVMPLSNPTSRVEATPQDIIAWTEGNALVATGSPFNPVVWKDKIYPIAQCNNAFIFPGIGLGVIASGASRITDEMLMSASETLAQYSPLVLNGEGMVLPELKDIQKVSRAIAFAVGKMAQQQGVAVKTSAEALQQAIDDNFWQAEYRDYRRTSI
Km [11]: 1600 µM
kcat [11]: 10 s⁻¹
Km [12]: 2900 µM
kcat [12]: 7.5 s⁻¹
Km [13]: 1800 µM
kcat [13]: 4.6 s⁻¹
Km [14]: 280 µM
kcat [14]: 103 s⁻¹
kcat/Km [15]: 6300 M⁻¹ s⁻¹
kcat/Km [16]: 2600 M⁻¹ s⁻¹
kcat/Km [17]: 2600 M⁻¹ s⁻¹
kcat/Km [18]: 369000 M⁻¹ s⁻¹
